Screening data from PubChem BioAssay.
The full list was thinned out, with hits kept by preference.
Diaph act CS = counter-screen for diaphorase-based assays: diaphorase activators and chemical reducers. activation factor at 20 µM. Diaphorase/resazurin coupled assay, resorufin fluorescence, 16 min; stronger effect = higher value; 1 = vehicle wells, 0 = NADH-free wells. 190,000 compounds, 0.005% hits;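 active = diaphorase activity raised at least twofold by the compound at 20 µM; inactive = activation factor below 2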
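Measured by – red resorufin fluorescence at 544/590 nm excitation/emission · Test system – Clostridium kluyveri diaphorase, purified enzyme · Incubation – reaction time 16 min, room temperature · Buffer or medium – 50 mM HEPES pH 7.4 with 4.542 mM MgCl2, 0.005% Tween 20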
PfGluPho inh = PfG6PD (Plasmodium falciparum) enzyme inhibition | PfGluPho enzyme, NADPH resazurin-diaphorase fluorescence | inhibition, % at 20 µM | 350,000 compounds, 0.78% hits | AID 504690;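 active = inhibition reaching at least a set limit at 20 µM in the primary screen, cut at about 59% in these data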;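 note: 0% = DMSO wells with substrate and 100% = DMSO wells lacking glucose-6-phosphate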
DTT redox prof = compounds producing H2O2 with reducing agent – biochemical, NIH compound library profiling, artefact control for MLSCN library redox annotation, primary screen. DTT-dependent redox cycling H2O2, phenol red/HRP absorbance; 100% = 100 µM peroxide control, 0% = buffer. activation, % at 10 µM. 200,000 compounds, 0.03% hits. AID 878;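 active = activation of at least 50% relative to the plate's high and low controls in the primary single-dose screen; inactive = activation below 50%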;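 note: compound incubated with DTT at 0.8 mM final as the reducing agent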
Diaph inh CS = diaphorase inhibition or chemical oxidation counter-screen; inhibition, % at 20 µM; 190,000 compounds, 0.69% hits; diaphorase resazurin-to-resorufin fluorescence, NADH, 16 min; bacterial (C. kluyveri) enzyme, not human; AID 1217;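 active = primary screen inhibition at 20 µM above a set limit, cut at about 50% in these data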;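 note: plate controls were DMSO with full reaction for no effect and wells lacking NADH for full effect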
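Test system: diaphorase enzyme from Clostridium kluyveri; amount: diaphorase at 0.14 U/mL in enzyme working solution; detection: fluorescence of resorufin formed from resazurin, Ex 544/Em 590 nm; times: reaction incubation of 16 min at room temperature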
Lmaj promast = Leishmania major promastigote growth inhibition | Leishmania major promastigotes, resazurin fluorescence viability | inhibition, % at 10 µM | 200,000 compounds, 9% hits;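 note: promastigotes grown with compound for 44 hours at 28 °C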
G6PDH CS = inhibits Leuconostoc G6PDH, flagging false hits in G6PDH-based assays. Purified L. mesenteroides G6PDH, diaphorase/resazurin coupled fluorescence, 45 min. inhibition, % at 5 µM. 200,000 compounds, 0.12% hits
* hit, by the source's call; x = no result given. Cut-off read from the data, not from the text of the source, unless noted: active = inhibition above about 50%; inactive = the rest.

SMILES	Diaph act CS	PfGluPho inh	DTT redox prof	Diaph inh CS	Lmaj promast	G6PDH CS
O=C1C2C3C=CC(CO)(O3)C2C(=O)N1c1ccccc1-c1ccccc1 (stereo not drawn)	0.8	82.2*	-0.2	17.1	-4.6	-1.9
CC(C)[C@H](NC(=O)c1ccc(C(C)(C)C)cc1)C(=O)N1CCN(Cc2ccc3c(c2)OCO3)CC1	x	21.7	x	x	x	x
Cc1cc(C(=O)Nc2c(F)cc(F)cc2Br)n(-c2ccccc2)n1	x	7.4	x	x	x	x
COc1ccc(OC)c(C(C(=O)NC2CCCCC2)N(Cc2ccco2)C(=O)c2ccccn2)c1 (stereo not drawn)	x	3.5	x	x	x	x
NC(=O)NC(=O)CSc1nc(C2CCCCC2)n(-c2ccccc2)n1	0.9	4.1	x	12.5	47.1	7.1
CC1CCN(CC(O)COCCC23CC4CC(CC(C4)C2)C3)CC1 (stereo not drawn)	1	0.8	-8.8	2.3	95.1*	7.6
CCN(CC(=O)NC1CCS(=O)(=O)C1)C(=O)c1cc(OC)c(OC)c(OC)c1 (stereo not drawn)	x	3.1	x	x	x	x
O=C(NC(c1ccccc1)c1c(O)ccc2ccccc12)c1ccccc1Cl (stereo not drawn)	0.8	14.8	-2.9	22.9	99.7*	7.4
O=C(Nc1ccccc1)N1CCCN(Cc2ccccc2F)C1	0.9	1.2	-0.6	6.9	8.0	7.0
CS(=O)(=O)N(CC(=O)N1CCN(Cc2ccc3c(c2)OCO3)CC1)C1CCCCC1	0.9	-8.4	1.0	10.7	1.6	11.5
O=C(CSc1cc(Cl)ccc1Cl)NC1CCCC1	x	1.8	x	x	x	x
COc1cc(OC)c2c(=O)cc(-c3ccccc3)oc2c1	0.4	7.5	0.3	55.4*	24.4	8.3
CCOc1cccc(CNCc2cccnc2)c1OCc1ccccc1	0.9	4.0	-0.3	14.3	15.1	-2.7
CN(/C=C/C(=C\C=[N+](C)c1ccccc1)OCCCS(=O)(=O)[O-])c1ccccc1	0.4	-9.0	0.6	58.7*	-4.2	17.1
COc1ccc(-c2nn(-c3ccccc3)cc2C(=O)N/N=C/c2ccc([N+](=O)[O-])o2)cc1	1	-2.0	-1.7	4.5	64.8*	13.5
CC1(C)CC(=O)N(c2cccc(C(F)(F)F)c2)C(=O)C1	x	-10.6	x	x	x	x
CCC/C(=N/NC(=O)c1ccccc1Cl)c1ccccc1	1	14.3	-1.1	-0.4	95.1*	2.3
COc1ccc(S(=O)(=O)Nc2ccc3cn[nH]c3c2)cc1C	0.8	4.2	-1.2	19.2	19.6	0.7
Cc1cc(OCc2cccc(Cl)c2)c(C)cc1CN1CCOCC1	0.9	-9.6	-0.5	6.3	80.7*	-1.7
Cc1ccc2c(C)nc(Nc3nc(CSc4nc5ccccc5[nH]4)cc(=O)[nH]3)nc2c1	0.8	13.0	1.6	15.0	100.2*	1.6
O=C(CNc1ccc2ccccc2c1)N/N=C/c1cc2ccccc2nc1Cl	0.5	31.4	-0.2	52.4*	7.3	3.9
Cc1c(Cl)cccc1NC(=S)NC1CCN(Cc2ccccc2)CC1	0.9	2.3	0.3	13.1	85.6*	-4.7
FC(F)(F)c1ccc(/C=N/N2CCN(Cc3ccccc3)CC2)cc1	0.8	25.9	0.0	16.3	54.1*	0.7
CCCCCC#CCC#CCC#CCC#CCCCC(=O)O	0.6	x	0.3	39.6	83.8*	9.0
CCc1cccc(CC)c1NC(=S)NCc1ccc2c(c1)OCO2	1	2.8	-0.1	1.9	59.5*	-4.1
SMILES	Diaph act CS	PfGluPho inh	DTT redox prof	Diaph inh CS	Lmaj promast	G6PDH CS
COc1ccc([C@H]2CN(CCc3ccccc3)C(=O)[C@@H]2CC(=O)Nc2ccccc2)cc1	x	-9.4	x	x	x	x
Cc1ccccc1-n1ncc2c1CC(C)(C)CC2NC(=O)CCCN1CCCC1=O (stereo not drawn)	x	-5.8	x	x	x	x
COc1cccc(/C=N/NC(=S)Nc2cccnc2)c1	0.8	18.8	-0.9	18.5	0.3	2.6
COc1ccc(CCNC(=O)CCCCC(=O)NCCc2ccc(OC)c(OC)c2)cc1OC	x	12.9	x	x	x	x
COC(=O)c1ccc(C23CC4(C2)[C@H](CN(C)[C@@H]4c2ccccc2)C3c2ccc(Cl)nc2)cc1 (stereo partly drawn)	x	20.4	x	x	x	x
O=C(c1ccc([N+](=O)[O-])cc1)N1CCSC1c1ccc(Br)cc1 (stereo not drawn)	0.8	-11.8	-0.3	21.6	5.1	4.6
COc1ccc(C(=O)COc2cccc(NC(=O)c3ccco3)c2)cc1	0.9	-5.9	1.1	5.6	58.9*	-4.7
OCCNCc1cccc(OCc2ccc(Cl)cc2)c1	0.8	-8.1	0.4	17.5	54.3*	16.1
COC(=O)c1c(NC(=O)Cc2ccc(OC)c(S(=O)(=O)N3CCOCC3)c2)sc(C)c1C	x	9.2	x	x	x	x
Cc1cc(C)cc(NC(=O)c2ccc3nc[nH]c3c2)c1	0.9	12.2	-0.1	7.4	85.5*	-1.5
O=[N+]([O-])c1ccccc1OCCCN1CCc2ccccc2C1	x	-13.5	x	x	x	x
CC(=O)Nc1ccc(C(=O)OCC(=O)N(Cc2ccccc2)C(C)(C)C)cc1	0.5	-4.2	-0.1	53.9*	66.5*	0.0
COc1ccc(N=C2S/C(=C\c3ccc(OCC(=O)O)cc3)C(=O)N2CCc2c[nH]c3ccccc23)cc1	1	17.5	-2.0	1.3	-4.2	6.5
O=C(/C=C/c1ccc2c(c1)OCO2)NCCS(=O)(=O)N1CCN(c2ccccc2)CC1	x	-8.3	x	x	x	x
Cc1cc(/C=N/NC(N)=S)c(C)n1-c1cccc(Cl)c1	0.9	19.8	0.3	14.3	94.2*	6.3
O=[N+]([O-])c1cccc(S(=O)(=O)NC2CC3CCC2C3)c1 (stereo not drawn)	x	26.3	x	x	x	x
O=C1N/C(=C\c2ccc(O)cc2)C(=O)c2ccccc21	0.9	8.9	-4.5	10.7	100.3*	15.1
Cc1ccc2occ(CN3CCN(Cc4ccccc4)CC3)c(=O)c2c1	1.1	x	1.2	-11.8	18.8	1.8
COC(=O)N/N=C\c1c(C)[nH]n(-c2ccccc2)c1=O	0.8	-2.3	-1.4	24.9	1.2	15.8
O=C(c1ccc(Oc2ccc(C(F)(F)F)cc2[N+](=O)[O-])cc1)N1CCOCC1	1	-14.8	x	2.2	55.3*	7.6
Cc1cc(N=NC(=O)c2ccccc2)ccc1O	0.8	16.2	-0.1	23.7	85.6*	17.1
CN(C)C(=S)Nn1c(-c2ccccc2)nc2ccccc2c1=O	1	-1.2	0.2	4.0	-8.4	3.0
CC(=O)Nc1c(-c2ccccc2)nc2cc(C)ccn12	x	13.9	x	x	x	x
CCc1cc(OCCCCNCc2ccccc2)ccc1Cl	1	9.4	0.7	3.4	99.0*	4.1
COc1cccc(/C=N/NC(=O)c2ccccc2N(Cc2ccccc2)S(=O)(=O)c2ccccc2)c1OC	1	13.9	2.1	1.3	90.6*	7.4
